From PubChem
Calpain2 inh = inhibitors of pig calpain II, primary screen, biochemical, fluorogenic peptide substrate, 1536-well | purified calpain II, 30 min | inhibition, % at 16 µM | hit rate 0.37% among 220,000 | AID 1236, 2008;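 active means inhibition above about 50%, limit read from the data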
ROMK mod = ROMK potassium channel modulators, primary screen, cell-based, thallium flux, MLSMR library; Tet-inducible ROMK, thallium flux fluorescence; actives lie on both sides; B-score at 10 µM; hit rate 2% among 130,000;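 active means signal ratio slope over the read window, or its plate-corrected B-score, at least 3 SD from the plate mean, either direction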;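 further: B-score of the F/F0 ratio slope over 7 to 12 s after thallium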
Arbovirus inh = antivirals against arbovirus infection, primary screen, cell-based, full library, 10K replicate subset | arbovirus infection cell-based antiviral screen | inhibition, % at 10 µM | hit rate 0.37% among 200,000 | AID 1251, 2008; in the data active means inhibition above about 30%
Mdm2 ligase inh = MDM2-luciferase reporter signal enhancers, primary screen, MDM2 E3 ligase inhibitor project, cell-based, luminescence, 1536-well | AID 1230, 2008 | cell-based MDM2 ubiquitination luciferase reporter, 2 h; 0 = plate control, 100 = twice control, blank-subtracted | hit rate 0.11% among 210,000 | signal enhancement, % at 5 µM | E3 ubiquitin-protein ligase Mdm2 (Homo sapiens), Q00987;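 active means signal enhancement of 30% or more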;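 further: luminescence tracks abundance of the self-degrading MDM2-luciferase fusion protein; higher signal means inhibition of MDM2 E3 ligase activity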
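Buffer or medium: Cells held in DMEM | Assay system: Stable mammalian line carrying autodegrading MDM2–luciferase fusion reporter | Quantity: 2000 cells/well | Times: 4 h settle plus 2 h compound, 37 °C | Doses: One concentration, 5 µM, with 0.2% DMSO | Technique: Luminescence with SteadyLite reagent, 15 min at room temperature | Benchmarks: Plate controls and plate blanks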
PKD1 inh = inhibitors of human PKD1 kinase, biochemical, fluorescence polarization; Serine/threonine-protein kinase D1 (Homo sapiens), Q15139; AID 797, 2007; PKD1 kinase fluorescence polarization assay; hit rate 0.056% among 200,000; inhibition, % (test concentration not listed); in the data active means inhibition above about 50%
Target sequence (Q15139 whole entry, looked up): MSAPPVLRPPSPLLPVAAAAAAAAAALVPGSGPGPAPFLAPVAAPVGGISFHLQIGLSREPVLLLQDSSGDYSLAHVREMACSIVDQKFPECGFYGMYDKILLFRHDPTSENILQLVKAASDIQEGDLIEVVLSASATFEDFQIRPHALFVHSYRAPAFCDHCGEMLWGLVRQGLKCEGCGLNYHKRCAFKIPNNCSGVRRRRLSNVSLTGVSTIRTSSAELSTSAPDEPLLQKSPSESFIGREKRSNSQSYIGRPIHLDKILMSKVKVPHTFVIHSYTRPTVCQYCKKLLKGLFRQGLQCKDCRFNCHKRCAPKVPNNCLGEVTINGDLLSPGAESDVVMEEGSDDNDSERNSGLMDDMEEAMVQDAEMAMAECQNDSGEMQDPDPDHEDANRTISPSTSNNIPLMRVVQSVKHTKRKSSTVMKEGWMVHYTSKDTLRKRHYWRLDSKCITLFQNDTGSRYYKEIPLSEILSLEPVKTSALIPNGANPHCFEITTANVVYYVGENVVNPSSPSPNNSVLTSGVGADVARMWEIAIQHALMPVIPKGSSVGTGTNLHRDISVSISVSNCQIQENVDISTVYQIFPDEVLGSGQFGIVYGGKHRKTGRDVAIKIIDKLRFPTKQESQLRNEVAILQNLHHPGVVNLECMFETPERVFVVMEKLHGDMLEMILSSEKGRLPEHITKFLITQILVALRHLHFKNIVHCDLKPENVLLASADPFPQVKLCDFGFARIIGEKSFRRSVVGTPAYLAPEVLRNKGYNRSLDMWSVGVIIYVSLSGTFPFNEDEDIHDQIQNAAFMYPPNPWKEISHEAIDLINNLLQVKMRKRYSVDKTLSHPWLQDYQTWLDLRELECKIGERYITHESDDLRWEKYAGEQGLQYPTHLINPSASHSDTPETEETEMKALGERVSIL
Cl transport mod = KCC2 cotransporter modulators, thallium flux, primary screen, cell-based, HEK293 KCC2, FluoZin-2 fluorescence, MLSMR; Solute carrier family 12 member 5 (Homo sapiens), Q9H2X9; KCC2 cells, thallium flux FluoZin-2 fluorescence; B-score of Tl+ flux slope (higher = more flux/activation; lower = inhibition) at 10 µM; hit rate 2.2% among 190,000;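 active means thallium flux slope and its plate-corrected score both differing from the plate sample mean at a set confidence after two filtering rounds, in either direction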;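 further: slope of fluorescence scaled to starting intensity during 10 to 20 s after thallium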
ROMK hit retest = ROMK channel modulator hit retest, confirmation, cell-based, thallium flux, duplicate, resupplied hits | shares compounds with ROMK mod | fluorescence ratio; active compounds read low | normalized thallium flux (F/F0 slope) at 10 µM | hit rate 54% among 3,000;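 active means Flux at 10 µM at least 3 SD below or above vehicle control mean in one or both replicates; inconclusive means no clear call, values can overlap the other calls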
The depositor's hits bear a star; i = inactive; ? = inconclusive; . = no result given. Sampled rows, rich in hits. Any-hit rate of the full collection: about 3.7%.

SMILES | Calpain2 inh | ROMK mod | Arbovirus inh | Mdm2 ligase inh | PKD1 inh | Cl transport mod | ROMK hit retest
COCCn1c(SCC(=O)N2CCCc3ccccc32)nc2c(c1=O)SC(C)C2 (stereo unspecified) | 13 | . | -10 | -6 | -3 | 0.7 | .
COc1ccccc1/C=C/C=C1N=C(/C=C/c2ccc(Cl)cc2)OC/1=O | -67 | -2.6* | 35* | 0 | -3 | 0.81 | 0.063*
COc1ccc(OC)c(C(=O)c2coc3ccc(OCC(=O)O)cc23)c1 | -66 | 2.8* | 3 | -13 | 1 | . | 0.07
COc1ccccc1Oc1ccc(S(=O)(=O)NCc2ccccn2)cc1 | 32 | -2.7* | -1 | -6 | -11 | . | 0.073
Cc1c(N=C2N=C(NC(=O)Nc3ccc(Cl)cc3)c3ccccc32)c(=O)n(-c2ccccc2)n1C | -10 | -3.9* | -18 | -11 | -8 | . | 0.06*
Cc1c(C)n(Cc2ccccc2)c2ccc(C(=O)OCCN(C)C)cc12 | -8 | -3.5* | -21 | -2 | 3 | 0.88 | 0.059*
CC[C@H](C)[C@@H](NC(=O)O[C@@H]1C(=O)c2cc(OC)ccc2O[C@H]1c1ccc(OC)c(Br)c1)C(=O)OC | -10 | 1.6 | -1 | . | -4 | 1.5 | .
CCN(CC)S(=O)(=O)c1ccc(N2CCOCC2)c(NC(=O)c2cc([N+](=O)[O-])ccc2Cl)c1 | 8 | -0.22 | 2 | 4 | -2 | 0.15 | .
Nc1ccc(S(=O)(=O)N2CCCC2C(=O)O)cc1 (stereo unspecified) | 4 | . | . | . | . | . | .
Cc1c(C(=O)O)oc2c1/C(=N\O)CCC2 | -3 | . | 5 | 0 | -5 | 0.21 | .
Cc1ccc(S(=O)(=O)C(C#N)c2nc3ccccc3nc2N2CCC(C)CC2)cc1 (stereo unspecified) | -167 | . | 2 | -10 | -11 | -2.8 | 0.068*
Cc1nc(N2CCN(Cc3ccccc3)CC2)nc2c1CCC2 | 28 | 1.6 | -8 | -8 | 4 | -1.2 | .
O=C(NNC(=O)c1ccccn1)c1cccc([N+](=O)[O-])c1 | -2 | 0.95 | -34 | -1 | -1 | 1.3 | .
Cc1ccc(C)c2c(N)c3c(nc12)CCCCC3 (tested in a mixture with another compound) | -10 | 0.37 | 11 | -22 | 6 | -0.4 | .
CCCOc1ccc(/C(O)=C2/C(=O)C(=O)N(CCCn3ccnc3)C2c2cccnc2)cc1 (stereo unspecified) | 12 | . | . | . | . | 1 | .
CCC(C(=O)Nc1nccs1)(C(F)(F)F)C(F)(F)F | 16 | -0.051 | -4 | -5 | 1 | . | ?
O=C(c1cnsn1)N1CCN(c2ccccn2)CC1 | -9 | 1.6* | 3 | -14 | -9 | . | 0.073
COCC(=O)Nc1sc2c(c1C(=O)OC)C(C(=O)OC)CC2 (stereo unspecified) | -5 | . | -4 | -8 | 7 | 0.81 | 0.081
C/C(=N\NC(=O)Cn1nc(C)c([N+](=O)[O-])c1C)c1ccco1 | -8 | . | . | -2 | . | -0.32 | .
CCC[N+](CC#Cc1ccccc1)(CCC)CC(=O)c1ccc(Cl)cc1 | -5 | -3* | -8 | -7 | 0 | -1 | 0.063*
CSc1ccc(NC(=O)Nc2cccn(Cc3ccccc3)c2=O)cc1 | -1 | 1.7 | 18 | -13 | -5 | -0.73 | .
Cn1c(=O)[nH]c(=O)c2c1nc(NC1CCCCC1)n2CCO | -4 | . | 8 | -14 | . | 0.04 | .
COc1ccc(Cn2c(=O)[nH]c3cc(C(=O)N4CCN(Cc5ccccc5)CC4)ccc3c2=O)cc1 | -38 | . | -4 | 1 | -3 | -0.0098 | 0.079
C/C(=N\NC(=O)COc1ccccc1[N+](=O)[O-])c1cccs1 | 12 | 1.4* | -5 | -21 | -1 | . | 0.085
CN(C)Cc1c(O)ccc2occ(C(=O)c3ccccc3)c12 | 15 | . | 10 | -12 | 0 | -0.22 | .
SMILES | Calpain2 inh | ROMK mod | Arbovirus inh | Mdm2 ligase inh | PKD1 inh | Cl transport mod | ROMK hit retest
OCCOCCNc1ncnc2sc(-c3ccccc3)cc12 | -58 | -1.8* | 1 | -6 | -4 | -0.59 | 0.064*
NC(=O)C1CCN(C(=O)c2ccc3c(=O)n(Cc4ccco4)c(SCC(=O)c4ccc(F)cc4)nc3c2)CC1 | -11 | 2.8* | 1 | -9 | 0 | 0.56 | 0.092
CCN(Cc1ccncc1)Cc1nc(CC2CC2)no1 | -5 | 0.24 | 5 | 1 | -2 | 0.63 | .
CCCCOC(=O)Nc1cc(C(=O)OC)ccc1C(=O)OC | . | 3.8* | 3 | -18 | -5 | -0.46 | 0.073
CC1CCCCN1C(=O)Cn1cnc2cc([N+](=O)[O-])ccc2c1=O (stereo unspecified) | 15 | -0.85 | 2 | -22 | -6 | -0.3 | .
CS/C(=N\S(=O)(=O)c1ccccc1)c1ccccc1 | -9 | 0.14 | -1 | 5 | 1 | 0.16 | .
N#Cc1sc2nc(-c3ccccc3)cc(C(F)(F)F)c2c1N | -48 | -4.4* | 5 | -89 | -1 | -0.92 | 0.063*
CCOc1cccc(CN2CCCC(CCC(=O)NCc3ccccc3F)C2)c1O (stereo unspecified) | -4 | -1.2 | 14 | -2 | -7 | -0.3 | .
O=C(NCc1ccco1)C1CC(c2ccccc2O)=NO1 (stereo unspecified) | -25 | 3.6* | -14 | -6 | -10 | 0.46 | 0.078
N#CC1=C(N)NC(SCC(=O)c2ccc(Cl)cc2)=C(C#N)C12CCCC2 | 19 | -2.3* | -12 | -17 | 4 | -1.8 | 0.066*
CCOC(=O)c1c(C)[nH]c(C(=O)COC(=O)C(C)Oc2ccc(Cl)cc2Cl)c1C (stereo unspecified) | 3 | -0.26 | -1 | 3 | -6 | -0.5 | .
O=C(NCCCN1CCCC1=O)c1ccc(Cl)c(NS(=O)(=O)c2ccc(F)cc2)c1 | 16 | . | 1 | -13 | 2 | 1.2 | .
CCOC(=O)c1c(C)n(-c2ccc(C)cc2)c2ccc(OCC(O)CNCCCO)cc12 (stereo unspecified) | -10 | -3.6* | -22 | -9 | 1 | -0.061 | 0.053*
COc1cccc(C(=O)C2CCCN(Cc3cccc(-n4nc(C)cc4C)c3)C2)c1 (stereo unspecified) | 7 | -1.8 | 0 | -6 | 1 | -2.6 | .
Cc1cccc(NC(=O)c2cc(NC(=O)c3ccco3)ccc2Cl)n1 | 7 | . | -5 | 6 | -6 | -0.61 | .
Cc1ccccc1N(CC(=O)NC1CCCC1)C(=O)c1oc(C(C)(C)C)cc1C | 10 | . | 4 | -12 | 2 | . | .
CC1CC(C)CN(S(=O)(=O)c2ccc(C(=O)Nc3sccc3C(N)=O)cc2)C1 (stereo unspecified) | -185 | . | -13 | -16 | -1 | -0.066 | .
Cc1ccc(NC(=O)Cc2c(O)c3ccccc3[nH]c2=O)c(C)c1 | 10 | . | . | -8 | . | -0.091 | .
